dFosB activator = mouse delta FosB homodimer activation; 340,000 compounds, 0.99% hits; P13346; activation, % at 25 µM; purified delta FosB, TAMRA-CDK5 oligo fluorescence polarization; percent of positive-control signal above neutral wells;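 active = mean activation above about 17%, with every replicate also reaching it, limit read from the data, passing the limit was not always enough; inconclusive = only one of the two conditions met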
SR-BI HDL uptake = inhibitors of mouse SR-BI mediated HDL lipid uptake | Q61009 | 320,000 compounds, 0.96% hits | AID 488896 | ldlA[mSR-BI] CHO cells, DiI-HDL uptake fluorescence, 3 h | inhibition, % at 12.5 µM;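 active = mean replicate inhibition of at least 70% and a set share of replicates each scoring 70 or more; inconclusive = meets just one of the two criteria; inactive = fails both criteria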
Target sequence (Q61009 whole entry, looked up): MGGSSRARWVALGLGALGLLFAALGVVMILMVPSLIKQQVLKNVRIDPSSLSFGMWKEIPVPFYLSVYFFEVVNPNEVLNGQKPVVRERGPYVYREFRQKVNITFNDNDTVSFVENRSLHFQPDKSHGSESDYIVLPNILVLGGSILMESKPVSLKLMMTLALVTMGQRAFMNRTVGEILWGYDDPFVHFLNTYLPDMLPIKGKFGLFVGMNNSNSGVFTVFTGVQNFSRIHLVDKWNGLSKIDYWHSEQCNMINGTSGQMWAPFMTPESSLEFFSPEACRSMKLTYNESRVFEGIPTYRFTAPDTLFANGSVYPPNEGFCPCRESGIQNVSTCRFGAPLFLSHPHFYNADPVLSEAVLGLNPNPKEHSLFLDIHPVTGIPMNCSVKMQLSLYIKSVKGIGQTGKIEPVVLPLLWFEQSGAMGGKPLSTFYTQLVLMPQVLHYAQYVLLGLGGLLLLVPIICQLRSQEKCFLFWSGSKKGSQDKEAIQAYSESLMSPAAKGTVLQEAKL
SR-BI DiI-HDL act = enhances SR-BI lipid uptake from DiI-HDL; activation, % at 12.5 µM; CHO ldlA[mSR-BI] cells, DiI-HDL uptake fluorescence, 3 h; 100 = double the neutral-control signal; 320,000 compounds, 0.096% hits;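 active = mean replicate activation of at least 60% and every replicate at or above 60%; inconclusive = mean or all-replicate condition met, but not both; inactive = mean below 60% and not all replicates reaching 60%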
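Test system: SR-BI-overexpressing, LDLR-lacking CHO cells; Medium: Ham's F12 with 0.5% BSA, HEPES 25 mM, pH 7.4; Schedule: 3 h, 37 °C; Technique: bottom-read fluorescence, 550/595 nm.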
CAL PDZ FP-1 = human CAL PDZ-peptide interaction inhibition | Q9HD26 | purified CAL PDZ, TMR-peptide fluorescence polarization, 1 h | inhibition, % at 20 µM | 330,000 compounds, 0.02% hits;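 active = highest replicate inhibition of at least 40%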
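Control set: unlabelled peptide and DMSO controls / Material: purified CerCALP PDZ construct / Timing: 1 h incubation at room temperature before polarization reading / Doses: 20 µM, one dose / Detection: fluorescence polarization (mP)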
CAL PDZ FP-2 = inhibitors of human CAL PDZ peptide binding; Q9HD26; purified CAL PDZ, TMR-peptide fluorescence polarization, 1 h; inhibition, % at 24.9 µM; 300,000 compounds, 0.92% hits;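 active = mean inhibition of at least 30% with at least half of replicates also reaching 30%; inconclusive = no clear call, values can overlap the other calls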
A number is an active result; 0 = inactive; ? = inconclusive; - = not tested or not shown. Only some compounds are listed: those with a hit (about 2.8% of all), similar ones and a draw of the others.

SMILES	dFosB activator	SR-BI HDL uptake	SR-BI DiI-HDL act	CAL PDZ FP-1	CAL PDZ FP-2
COC(=O)c1ccccc1NC(=O)CSc1ncn[nH]1	0	-	-	0	0
CCOc1ccc(-c2c(C(=O)N/N=C/c3ccco3)nnn2-c2nonc2N)cc1	0	0	0	0	-
COC(=O)[C@H](CC(C)C)NC(=O)N1CCC(C)CC1	0	0	0	0	0
CC1(C)CC(/C=C/c2ccccc2)=Nc2ccccc2N1	0	-	-	0	0
CCCCNCc1cc(OCC)c(OCC(N)=O)cc1Br	0	0	0	0	38
CCN(CC)S(=O)(=O)c1ccc(C(=O)Nc2cc(S(=O)(=O)N3CCOCC3)ccc2O)cc1	0	0	0	0	0
O=[N+]([O-])c1ccc(C2=NN(CCO)C(=Nc3ccc(OC(F)(F)F)cc3)SC2)cc1	0	0	0	0	31
O=C(CSc1nc(-c2ccc(F)cc2)cc(C(F)(F)F)n1)NCCN1CCOCC1	0	73	0	0	0
O=C(NNC(=O)c1ccccc1Br)c1ccccc1Cl	0	0	0	0	-
CC(=O)c1c(C)[nH]c(C(=O)N2CCc3ccccc3C2)c1C	0	0	0	0	0
O=C(NC1=C(Nc2ccc(F)cc2)C(=O)c2ccccc2C1=O)c1ccc(Cl)cc1	0	0	0	0	70
CCSc1nnc(NC(=O)Cc2ccc(OC)c(S(=O)(=O)N3CCOCC3)c2)s1	0	0	0	0	39
Nc1ccc(-c2c3ccc(=O)cc-3oc3cc(O)ccc23)cc1C(=O)O	0	0	0	0	41
COc1ccc(-n2nc(C(=O)NCC(=O)Nc3ccccn3)c3ccccc3c2=O)cc1Cl	67	0	0	0	0
Cc1cccc(C(=O)OCC(=O)c2ccc3c(c2)NC(=O)CO3)c1	0	0	0	0	0
O=C(NC1CCCCC1)C(c1ccc(O)c(O)c1)N(C(=O)Cn1nnc2ccccc21)c1cccc(O)c1 (centres undefined)	32	0	0	0	0
NC(=O)c1ccc(SCC(=O)OCC(=O)NC2CCCCCCC2)c([N+](=O)[O-])c1	0	0	0	0	0
O=C(NS(=O)(=O)N1CCCC1)C1=C(N2CCCC2)COC1=O	0	0	0	0	0
Cc1nn(CC(=O)NNC(=O)c2cccc(Br)c2)c(C)c1[N+](=O)[O-]	0	0	0	0	0
CC(C)C(NC(=O)C12CC3CC(CC(C3)C1)C2)C(=O)O (centres undefined)	0	0	0	0	0
COc1cc(/C=C(\C#N)c2nc3ccccc3[nH]2)ccc1Oc1ccc([N+](=O)[O-])cn1	0	74	0	0	0
COc1ccc(/C=N/NC(=O)c2cccc(NC(=O)c3ccccc3Cl)c2)cc1	0	0	0	0	-
COC(=O)c1cc(NC(=O)c2cc(-c3ccc(C(F)(F)F)cc3)oc2C(F)(F)F)ccc1N1CCOCC1	0	81	0	0	-
CCN(CC)CCN(C(=O)c1ccc2c(c1)OCCO2)c1nc2cc3c(cc2s1)OCO3	0	0	0	0	0
COc1ccc(-c2nc(CS(=O)CC(=O)N3CCN(C)CC3)c(C)o2)cc1 (centres undefined)	0	0	0	0	0
SMILES	dFosB activator	SR-BI HDL uptake	SR-BI DiI-HDL act	CAL PDZ FP-1	CAL PDZ FP-2
CCOc1ccc(C(=O)Nc2cccc([N+](=O)[O-])c2)cc1Br	0	72	0	0	0
Cc1cc(C)c(NC(=O)CN2C(=O)NC(CCc3ccccc3)C2=O)c(C)c1 (centres undefined)	0	0	0	0	0
CC(C)(C)C(=O)N1CCN(c2ccnc3cc(Cl)ccc23)CC1	0	0	0	0	0
COc1cc(-c2noc(-c3cccc(Cl)c3)n2)cc(OC)c1OC	0	76	0	0	0
O=C(NC1CCCC1)c1ccc(CS(=O)(=O)c2ccc(Cl)cc2)o1	0	0	0	0	70
CCN(CC)CCN1C(=O)C(=O)/C(=C(/O)c2c(C)[nH]c(C(=O)OC)c2C)C1c1cccnc1 (centres undefined)	0	0	0	0	44
COc1ccc(NC(=O)C2CCN(C(=O)C3CC(=O)N(c4ccc(C)cc4)C3)CC2)c(OC)c1 (centres undefined)	0	79	0	0	0
CS(=O)(=O)c1cnc2c(-c3ccc(F)cc3)cnn2c1N	0	0	0	0	0
COCCCn1c(=O)c2sccc2n2c(CCCC(=O)NCc3cccc(OC)c3)nnc12	0	0	0	0	47
CCN(CC)CC(O)Cn1c(C)c(-c2ccccc2)c2cc([N+](=O)[O-])ccc21 (centres undefined)	0	89	0	-	0
COc1ccc2c(-c3ccc(OCCN4CCCCC4)cc3)c(-c3ccccc3OC)sc2c1	48	0	0	0	32
O=C1NCCCC1C(=O)N/N=C/c1cc([N+](=O)[O-])ccc1O (centres undefined)	0	0	0	0	0
COc1ccc(OC)c(NC(=O)c2cccc(C)c2[N+](=O)[O-])c1	0	72.5	0	0	0
CC(=O)c1nn(-c2cccc(Br)c2)cc1C(=O)c1ccccc1	0	0	0	0	0
O=S(=O)(c1ccc(-n2cnnn2)cc1)N1CCN(c2ccccc2F)CC1	0	0	0	0	0
Fc1ccc(Nc2nc(-c3ccncc3)nc3ccccc23)cc1	0	78	0	0	0
Cc1ccc(C)c(NC(=O)CN(C)C(=O)Cn2c(=O)oc3ccccc32)c1	0	0	0	0	0
COC(=O)c1ccccc1NC(=O)C1CCN(C(=O)Cc2ccccc2)CC1	0	0	-	0	-
O=C1C=C(c2ccc3c(c2)oc2ccccc23)C[C@@H](c2ccc(Cl)cc2)C1	0	0	0	0	0
COc1ccc(/C=C/C(=O)OCC(=O)Nc2ccc(S(N)(=O)=O)cc2)cc1OC	0	0	0	0	45
Cc1nn(-c2ccccc2)c(C)c1/C=N/NC(=O)c1cc(-c2ccc(Br)s2)[nH]n1	0	71	0	0	-
O=C(CSc1nnc(CNC(=O)c2ccc(F)cc2)o1)NCC1CCCO1 (centres undefined)	0	0	0	0	0
O=C(NC12CC3CC(CC(C3)C1)C2)N1CCN(c2nc(-c3ccccc3)cs2)CC1	0	0	0	0	0
Cc1ccc(C2=NN(CCC(=O)NCCCN3CCOCC3)C(=O)CC2)cc1	0	0	0	0	0
O=C(COc1ccccc1)Nc1ccccc1C(=O)NC1CC1	0	0	0	0	0
CC1=[N+](C)c2ccc3ccccc3c2C1(C)C	0	0	223	0	0
COc1ccc(SCCN2CC[C@@H](C(C)(C)C)CCC2=O)cc1	0	0	0	0	0
Cc1ccc(C(=O)Nc2cccc(C(=O)N/N=C/c3ccc(F)cc3)c2)cc1	0	76	0	0	75
